APP 5'UTR act: APP 5'UTR luciferase reporter activation | hit rate 1% among 190,000 | AID 1276 | SH-SY5Y APP 5'UTR luciferase reporter, luminescence; zero percent = DMSO vehicle wells | activation, % at 2 µM;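 active = activation above a set limit, based on mean plus 3 SD of controls, cut at about 140% in these data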
FLuc inhib CS: counter-screen for luciferase assay inhibitors: firefly luciferase inhibition; P08659; ATPLite firefly luciferase biochemical luminescence, 10 min; inhibition, % at 10 µM; hit rate 1.5% among 200,000;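 active = inhibition above about 50% when tested at 10 µM, limit read from the data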
Target sequence (P08659 whole entry, looked up): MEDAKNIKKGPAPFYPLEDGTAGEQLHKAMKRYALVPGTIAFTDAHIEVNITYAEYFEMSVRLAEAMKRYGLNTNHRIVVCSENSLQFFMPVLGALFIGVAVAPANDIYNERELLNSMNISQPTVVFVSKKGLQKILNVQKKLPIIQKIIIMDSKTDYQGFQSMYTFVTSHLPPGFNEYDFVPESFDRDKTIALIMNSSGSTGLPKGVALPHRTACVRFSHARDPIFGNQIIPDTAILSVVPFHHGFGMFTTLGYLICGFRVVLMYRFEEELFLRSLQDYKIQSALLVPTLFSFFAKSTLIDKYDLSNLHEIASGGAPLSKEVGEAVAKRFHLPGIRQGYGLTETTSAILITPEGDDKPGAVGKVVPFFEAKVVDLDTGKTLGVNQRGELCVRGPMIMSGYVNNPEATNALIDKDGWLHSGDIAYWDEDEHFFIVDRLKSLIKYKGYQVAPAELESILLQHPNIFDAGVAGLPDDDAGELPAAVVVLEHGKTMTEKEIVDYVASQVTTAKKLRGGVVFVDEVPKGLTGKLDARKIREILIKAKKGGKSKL
FLuc stim CS: firefly luciferase counter-screen for stimulation assays; activation factor at 10 µM; ATPlite luciferase biochemical, luminescence, 10 min; 0 = ATP-free wells, 1 = DMSO control; 200,000 tested, under 10 active;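 active = luciferase activation factor, scaled between plate controls, of at least 2 with compound at 10 µM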
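System: cell-free luciferase reagent; medium: PBS as buffer for the ATP substrate; doses: test compounds dosed from 2 mM stocks in 100% DMSO; incubation: 10 min, room temperature; measured by: luminescence from luciferase reaction; read-out: luciferase activation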
STAT1 act: activators of IFN-gamma induced STAT1 signaling. NIH 3T3 STAT1-luciferase reporter, luminescence; 100% = IFN-gamma alone, no compound. activation (% of control), % at 5.5 µM. hit rate 2.6% among 200,000. AID 932;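 active = activation above the screen-wide mean activation plus 3 SD, cut at about 130% in these data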
NF-kB neuron act: compounds increasing NF-kB expression in human neuronal cells. NF-kB reporter expression; active compounds read high. hit rate 1.6% among 190,000. fold change at 12.5 µM. AID 1239; in the data active = fold change above about 3.3
SDO1 yeast rescue: compounds rescuing growth of sdo1-depleted yeast, bone marrow failure model; z-score at 10 µM; S. cerevisiae sdo1-depleted JHY4D growth rescue, OD600 30 h; active compounds read high; pdr5 snq2 efflux-pump mutant strain; AID 817; hit rate 0.21% among 140,000;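 active = z-score above 3 at both the 24 hr and the 30 hr optical density reads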
sdo1 rescue conf: confirmation of growth rescue in SDO1-depleted yeast, bone marrow failure. shares compounds with SDO1 yeast rescue. S. cerevisiae JHY4D (SDO1-depleted) growth rescue, OD600, 30 h; active compounds read high; efflux-deficient strain, SNQ2 and PDR5 mutated. OD recovery (test concentration not listed). hit rate 44% among 440;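 active = yeast growth recovered at 30 hours, either rising with dose fitted slope above 0.001 or with average optical density gain above 0.07, some results past the limit were not filed as active; inactive = growth falling with dose or no effect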
Each line names hits and unclear results; the compound was inactive in the other large screens (follow-up assays come after a bar, where shown); ! = a repeat was not active. Only some compounds are listed: those with a hit (about 4.3% of all), similar ones and a draw of the others.

CCCNC(=O)NC(=O)CSc1cccc(C(F)(F)F)c1	none (no result: SDO1 yeast rescue)
Cc1c(/C=N\NC(=O)c2cccc(F)c2)cnn1C	SDO1 yeast rescue 3.34 | sdo1 rescue conf 0.0956
COc1ccc(C(=O)/C=C/c2ccc(OC)c(O)c2)c(F)c1	none
O=C(NCc1ccco1)c1ccc(Br)c(S(=O)(=O)N2CCCCC2)c1	SDO1 yeast rescue 4.66 | sdo1 rescue conf 0.0718
CC(=O)c1ccc(NC(=O)CSc2nc(N)c3cc4c(nc3n2)CCCC4)cc1	none
Cn1nc(OC(=O)Nc2ccccc2)cc1C(F)(F)F	SDO1 yeast rescue 3.29! | sdo1 rescue conf 0.0766
Cc1nn(Cc2c(F)c(F)c(F)c(F)c2F)c(C)c1NC(=O)c1ccc(COc2ccc(F)cc2)o1	none
O=C(CC12CC3CC(CC(C3)C1)C2)NCC(=O)N1CCCC1	SDO1 yeast rescue 3.97 | sdo1 rescue conf inactive
Cc1c(/C=N/NC(=O)c2ccc3c(c2)OCO3)cnn1C	none
CCN1CCC(CNCc2cn(-c3ccc(OC)cc3)nc2-c2ccccc2Cl)C1 (configuration not stated)	none (no result: SDO1 yeast rescue)
O=c1ccc(OCCOc2ccccc2)nn1-c1ccccc1	SDO1 yeast rescue 12.2 | sdo1 rescue conf 0.0823
CCN(CC)S(=O)(=O)c1ccc(-c2nnc(SCC(=O)Nc3ccc(OC)cc3)o2)cc1	none
CCOC(=O)c1sc(=NC(=O)c2cc(OC)c(OC)c(OC)c2)n(C)c1C	none
CCC(=O)Nc1cc(C(=O)OCC(=O)c2ccccc2Cl)ccc1C	none
COc1ccc(NC(=O)CSc2nnc(CN3CCOCC3)n2-c2ccccc2)cc1Cl	SDO1 yeast rescue 3.52 | sdo1 rescue conf inactive
OC1CCN(c2c3c(nc4cc(-c5cccc(F)c5)nn24)CCCC3)CC1	none
O=C(NCCN=C1NS(=O)(=O)c2ccccc21)c1ccco1	SDO1 yeast rescue 3.76 (no result: APP 5'UTR act) | sdo1 rescue conf 0.0847
COCCn1c(=NC(=O)c2cc(-c3cccs3)nc3ccccc23)sc2cc(S(N)(=O)=O)ccc21	SDO1 yeast rescue 9.37 | sdo1 rescue conf 0.0713
COc1ccc(C(=O)Nc2ccccc2C(=O)N/N=C/c2cccc3ccccc23)cc1	FLuc inhib CS 97, NF-kB neuron act 4.2
O=C1CSC(=S)N1c1cccnc1	none
O=C(CNC(=S)N(Cc1ccccc1)Cc1ccccc1F)NCCc1ccccc1	none (no result: SDO1 yeast rescue)
CCOC(=O)c1c(NC(=S)Nc2ccc(C)cc2)sc2c1CCC2	none | sdo1 rescue conf 0.0876
c1ccc(Oc2cccc(NC3=NCCC3)c2)cc1	SDO1 yeast rescue 14.6 | sdo1 rescue conf inactive
Cc1cc(C)nc(SCC(=O)NC2=NN=C(c3ccc(Br)cc3)CS2)n1	none | sdo1 rescue conf 0.0826
CN(C)S(=O)(=O)c1ccc(C(=O)OCC(=O)c2ccc(OC(F)F)cc2OC(F)F)cc1	none
Cc1ccc(C)c(NC(=O)c2cc3ccccn3n2)c1	STAT1 act 134.5
CCN(CC)S(=O)(=O)c1cc(C(=O)N(C)CC(=O)Nc2ccc(Cl)cc2)ccc1Cl	none
CC1=C(C)CC(C(=O)NCc2ccc3c(c2)OCO3)C(C(=O)O)C1 (configuration not stated)	none | sdo1 rescue conf 0.0747
COc1ccccc1NC(=O)CSc1nc(C)c2c(c1C#N)CCCC2	none | sdo1 rescue conf 0.0779
O=S(=O)(c1ccc2c(c1)OCCO2)N1CCC(c2nc3ccc(Cl)cc3[nH]2)CC1	SDO1 yeast rescue 9.08 | sdo1 rescue conf inactive
O=C(CCCN1C(=O)c2ccccc2C1=O)Nc1cccc(S(=O)(=O)NC2=NCCC2)c1	none (no result: SDO1 yeast rescue)
COc1ccc(C(CNC(=O)c2cc(C)oc2C)N2CCOCC2)cc1 (configuration not stated)	none | sdo1 rescue conf 0.0818
N#Cc1ccc(-c2ccc(F)cc2)nc1SCC(=O)Nc1sc2c(c1C#N)CCC2	none | sdo1 rescue conf inactive
CCOC(=O)C1CCCN(C(=O)Cc2ccc(C)cc2)C1 (configuration not stated)	none | sdo1 rescue conf inactive
C=CCn1c(C)cc(C(=O)Cn2ncc(Cl)c(Cl)c2=O)c1C	none
CCCS(=O)(=O)N1CCN=C1SCc1cccnc1	none (no result: SDO1 yeast rescue)
CCOC(=O)CS(=O)(=O)c1ccc(O)cc1	none (no result: SDO1 yeast rescue)
COc1ccccc1C(=O)/C=C/c1ccc(N2CCCCC2)c([N+](=O)[O-])c1	none
CCOCCCNC(=O)CS(=O)(=O)Cc1nc(-c2cccc(OC)c2)oc1C	SDO1 yeast rescue 11.6 | sdo1 rescue conf 0.073
COc1ccccc1S(=O)(=O)Cc1ccc(C(=O)N2CCOCC2)o1	SDO1 yeast rescue 3.19 | sdo1 rescue conf inactive
CC1(C)SC(=S)N(/N=C/c2ccccc2)C1N(O)C(=O)Nc1ccc([N+](=O)[O-])cc1 (configuration not stated)	none
O=C(/C=C/c1ccccc1)NC(=S)N1CCSCC1	none (no result: SDO1 yeast rescue)
CC1CCN(C(=O)C2CCC(CNS(=O)(=O)c3cccc4cccnc34)CC2)CC1 (configuration not stated)	SDO1 yeast rescue 9.6 | sdo1 rescue conf inactive
Cn1c(CNC(=O)c2ccc(Cl)c(Cl)c2)nnc1SCC(=O)Nc1sc2c(c1C#N)CCCC2	SDO1 yeast rescue 4.73 | sdo1 rescue conf inactive
COc1ccc(-c2nnc(SCC(=O)Nc3ccccc3OC)o2)cc1	NF-kB neuron act 4.13, SDO1 yeast rescue 7.5 | sdo1 rescue conf 0.103
COc1cc(NC(=S)NC(=O)c2ccccc2F)ccc1NC(=O)c1ccco1	none | sdo1 rescue conf inactive
COc1ccc(-c2nc3ccccc3o2)cc1NC(=O)c1ccc(Br)o1	none | sdo1 rescue conf 0.0643
COCCCN1C(=O)C(O)=C(C(=O)c2ccco2)C1c1ccccc1 (configuration not stated)	none | sdo1 rescue conf 0.0973
CC(C)NC1CS(=O)(=O)CC1O (configuration not stated)	SDO1 yeast rescue 5.55 | sdo1 rescue conf 0.0945
CC(=O)c1c(C)[nH]c(C(=O)OCCCCN2C(=O)c3ccccc3C2=O)c1C	none
CC(C)c1nnc(N2C(=O)C(O)=C(C(=O)c3cccs3)C2c2ccccc2)s1 (configuration not stated)	none (no result: SDO1 yeast rescue)
O=C(CSc1nnnn1-c1ccc2c(c1)OCCO2)N1CCN(C(=O)c2ccco2)CC1	none (no result: SDO1 yeast rescue)
Cn1cc(S(=O)(=O)Nc2ccc(Br)cc2F)c(=O)n(C)c1=O	none
O=C(COC(=O)c1cccnc1Cl)NCc1cccs1	none (no result: SDO1 yeast rescue)
CCOC(=O)c1[nH]c(C)c(C(=O)Nc2ccccc2F)c1C	none
COc1ccc(C(=O)OCc2csc(C)n2)c(O)c1	STAT1 act 139 (no result: SDO1 yeast rescue)
Cc1ccc(-c2nnn3c2nc(Cl)c2ccccc23)cc1	none (no result: SDO1 yeast rescue)

Screening data from PubChem BioAssay.
